# In ChEMBL document CHEMBL4316592, “Synthesis of new derivatives of boehmeriasin A and their biological evaluation in liver cancer” (Eur J Med Chem, 2019):
# pIC50: −log10 of the molar value. Calls of active or inactive are those of the source. No cut-off for these calls is given here.
# Experiments:
# Huh-7 [1] = experiment: Induction of apoptosis in human HuH7 cells assessed as increase in cytochrome C levels by Hoechst staining-based assay; type: functional, cell-based
# Outline: (§1)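 Cells were seeded on coverslips and treated after 24 h with compound at a single concentration for 72 h. Camptothecin was the positive control, with DMSO solvent control at matched volume. Cells were fixed in ice-cold methanol for 15 min, then given anti-cytochrome c (1:100 in 0.1% TBS-Tween) for 1 h and FITC secondary (1:200) for 1 h. Nuclei were counterstained and imaged by fluorescence microscopy.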
# Mahlavu [2] = experiment: Induction of apoptosis in human Mahlavu cells assessed as increase in cytochrome C levels by Hoechst staining-based assay; type: functional, cell-based; outline: as §1
# SNU-475 = experiment: Cytotoxicity against human SNU475 cells after 72 hrs by SRB assay; type: functional, cell-based
# Outline: (§2)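 SRB assay. Cells plated per well (HCT116 3000; Huh7, Hep3B, HepG2, MCF-7 2000; Mahlavu, FOCUS, SNU475 1000) and grown 24 h. Compounds came from 20 mM DMSO stocks and were tested in triplicate, 40 to 2,5 (or 2,5 to 0,03) per printed range, for 72 h. Cells fixed in 10% TCA, stained with 0.4% SRB, dye dissolved in 10 mM Tris, A515 read. IC50 derived after DMSO normalization.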
# MCF7 = experiment: Cytotoxicity against human MCF7 cells after 72 hrs by SRB assay; type: functional, cell-based; details: for pIC50: Homo sapiens, MCF7, 72 h, read-out: IC50; outline: as §2
# Hep 3B2 = experiment: Cytotoxicity against human Hep3B cells after 72 hrs by SRB assay; type: functional, cell-based; outline: as §2
# HepG2 = experiment: Cytotoxicity against human HepG2 cells after 72 hrs by SRB assay; type: functional, cell-based; details: hepg2; outline: as §2
# Huh-7 [3] = experiment: Cytotoxicity against human HuH7 cells after 72 hrs by SRB assay; type: functional, cell-based; details: for pIC50: Homo sapiens, Huh-7, 72 h, read-out: IC50; for IC50: huh-7; outline: as §2
# HCT-116 = experiment: Cytotoxicity against human HCT116 cells after 72 hrs by SRB assay; type: functional, cell-based; details: for pIC50: Homo sapiens, HCT-116, 72 h, read-out: IC50; outline: as §2
# MCF-12A = experiment: Cytotoxicity against human MCF12A cells after 72 hrs by SRB assay; type: cell-based; details: for IC50: mcf-12a; for pIC50: Homo sapiens, MCF-12A, 72 h, read-out: IC50
# Mahlavu [4] = experiment: Cytotoxicity against human Mahlavu cells after 72 hrs by SRB assay; type: functional, cell-based; details: for pIC50: Homo sapiens, Mahlavu, 72 h, read-out: IC50; for IC50: mahlavu; outline: as §2
# [5] = Cytotoxicity against human FOCUS cells after 72 hrs by SRB assay; type: functional, cell-based; outline: as §2
# Mahlavu [6] = experiment: Induction of apoptosis in human Mahlavu cells assessed as viable cells at 1 uM after 72 hrs by Annexin V-FITC/propidium iodide staining-based flow cytometric analysis (reference value: 96.05%); type: functional; details: read-out: Activity
# Huh-7 [7] = experiment: Induction of apoptosis in human HuH7 cells assessed as viable cells at 1 uM after 24 hrs by Annexin V-FITC/propidium iodide staining-based flow cytometric analysis (reference value: 97.30%); type: functional; details: Huh-7, 24 h, read-out: Activity
# Mahlavu [8] = experiment: Induction of apoptosis in human Mahlavu cells assessed as late apoptotic cells at 1 uM after 48 hrs by Annexin V-FITC/propidium iodide staining-based flow cytometric analysis (reference value: 1.45%); type: functional
# Mahlavu [9] = experiment: Induction of apoptosis in human Mahlavu cells assessed as early apoptotic cells at 1 uM after 48 hrs by Annexin V-FITC/propidium iodide staining-based flow cytometric analysis (reference value: 0%); type: functional
# Huh-7 [10] = experiment: Induction of apoptosis in human HuH7 cells assessed as late apoptotic cells at 1 uM after 24 hrs by Annexin V-FITC/propidium iodide staining-based flow cytometric analysis (reference value: 2.51%); type: functional
# Mahlavu [11] = experiment: Induction of apoptosis in human Mahlavu cells assessed as apoptotic body formation at 1 uM by Hoechst staining-based assay; type: functional, cell-based
# Huh-7 [12] = experiment: Induction of apoptosis in human HuH7 cells assessed as necrotic cells at 1 uM after 48 hrs by Annexin V-FITC/propidium iodide staining-based flow cytometric analysis (reference value: 0.02%); type: functional
# Huh-7 [13] = experiment: Induction of apoptosis in human HuH7 cells assessed as viable cells at 1 uM after 72 hrs by Annexin V-FITC/propidium iodide staining-based flow cytometric analysis (reference value: 97.20%); type: functional; details: Huh-7, 72 h, read-out: Activity
# Mahlavu [14] = experiment: Induction of apoptosis in human Mahlavu cells assessed as early apoptotic cells at 1 uM after 24 hrs by Annexin V-FITC/propidium iodide staining-based flow cytometric analysis (reference value: 0.09%); type: functional
# Mahlavu [15] = experiment: Induction of apoptosis in human Mahlavu cells assessed as early apoptotic cells at 1 uM after 72 hrs by Annexin V-FITC/propidium iodide staining-based flow cytometric analysis (reference value: 0.24%); type: functional
# MCF-10A = experiment: Cytotoxicity against human MCF10A cells after 72 hrs by SRB assay; type: cell-based
# Mahlavu [16] = experiment: Induction of apoptosis in human Mahlavu cells assessed as late apoptotic cells at 1 uM after 24 hrs by Annexin V-FITC/propidium iodide staining-based flow cytometric analysis (reference value: 1.28%); type: functional
# Mahlavu [17] = experiment: Induction of apoptosis in human Mahlavu cells assessed as necrotic cells at 1 uM after 48 hrs by Annexin V-FITC/propidium iodide staining-based flow cytometric analysis (reference value: 0.07%); type: functional
# Mahlavu [18] = experiment: Induction of apoptosis in human Mahlavu cells assessed as necrotic cells at 1 uM after 72 hrs by Annexin V-FITC/propidium iodide staining-based flow cytometric analysis (reference value: 0.22%); type: functional
# Huh-7 [19] = experiment: Induction of apoptosis in human HuH7 cells assessed as necrotic cells at 1 uM after 24 hrs by Annexin V-FITC/propidium iodide staining-based flow cytometric analysis (reference value: 0.03%); type: functional
# Mahlavu [20] = experiment: Induction of apoptosis in human Mahlavu cells assessed as viable cells at 1 uM after 24 hrs by Annexin V-FITC/propidium iodide staining-based flow cytometric analysis (reference value: 98.51%); type: functional; details: read-out: Activity
# Mahlavu [21] = experiment: Induction of apoptosis in human Mahlavu cells assessed as necrotic cells at 1 uM after 24 hrs by Annexin V-FITC/propidium iodide staining-based flow cytometric analysis (reference value: 0.13%); type: functional
# Huh-7 [22] = experiment: Induction of apoptosis in human HuH7 cells assessed as early apoptotic cells at 1 uM after 72 hrs by Annexin V-FITC/propidium iodide staining-based flow cytometric analysis (reference value: 0.03%); type: functional
# Huh-7 [23] = experiment: Induction of apoptosis in human HuH7 cells assessed as viable cells at 1 uM after 48 hrs by Annexin V-FITC/propidium iodide staining-based flow cytometric analysis (reference value: 97.42%); type: functional; details: Huh-7, 48 h, read-out: Activity
# Huh-7 [24] = experiment: Induction of apoptosis in human HuH7 cells assessed as late apoptotic cells at 1 uM after 72 hrs by Annexin V-FITC/propidium iodide staining-based flow cytometric analysis (reference value: 2.34%); type: functional
# Huh-7 [25] = experiment: Induction of apoptosis in human HuH7 cells assessed as early apoptotic cells at 1 uM after 48 hrs by Annexin V-FITC/propidium iodide staining-based flow cytometric analysis (reference value: 0.02%); type: functional
# Mahlavu [26] = experiment: Induction of apoptosis in human Mahlavu cells assessed as viable cells at 1 uM after 48 hrs by Annexin V-FITC/propidium iodide staining-based flow cytometric analysis (reference value: 98.48%); type: functional; details: read-out: Activity
# Mahlavu [27] = experiment: Induction of apoptosis in human Mahlavu cells assessed as chromatin condensation at 1 uM by Hoechst staining-based assay; type: functional, cell-based
# Mahlavu [28] = experiment: Induction of apoptosis in human Mahlavu cells assessed as late apoptotic cells at 1 uM after 72 hrs by Annexin V-FITC/propidium iodide staining-based flow cytometric analysis (reference value: 3.48%); type: functional
# Huh-7 [29] = experiment: Induction of apoptosis in human HuH7 cells assessed as necrotic cells at 1 uM after 72 hrs by Annexin V-FITC/propidium iodide staining-based flow cytometric analysis (reference value: 0.43%); type: functional
# Huh-7 [30] = experiment: Induction of apoptosis in human HuH7 cells assessed as early apoptotic cells at 1 uM after 24 hrs by Annexin V-FITC/propidium iodide staining-based flow cytometric analysis (reference value: 0.17%); type: functional
# Huh-7 [31] = experiment: Induction of apoptosis in human HuH7 cells assessed as late apoptotic cells at 1 uM after 48 hrs by Annexin V-FITC/propidium iodide staining-based flow cytometric analysis (reference value: 2.53%); type: functional
smiles,measurement,setting,value
CC[C@@]1(O)C(=O)OCc2c1cc1n(c2=O)Cc2cc3ccccc3nc2-1,Activity,Huh-7 [1],Active
same,Activity,Mahlavu [2],Active
COc1ccc2c3c(c4cc(OC)c(OC)cc4c2c1)CN1CCCCC1C3=O (configuration not stated),pIC50,"SNU-475; Homo sapiens, SNU-475, 72 h, read-out: IC50",4.72
same,pIC50,MCF7,5.15
same,pIC50,"Hep 3B2; Homo sapiens, Hep3B, 72 h, read-out: IC50",4.35
same,IC50,HepG2,Not Active
same,pIC50,Huh-7 [3],4.92
same,pIC50,HCT-116,5.09
same,IC50,MCF-12A,Non-Toxic
same,pIC50,Mahlavu [4],4.46
same,pIC50,"[5]; Homo sapiens, 72 h, read-out: IC50",5.30
COc1ccc2cc(CN3CCCCC3C(=O)[O-])c3cc(OC)c(OC)cc3c2c1.[K+] (configuration not stated),IC50,SNU-475; snu-475,Not Active
same,IC50,MCF7; mcf7,Not Active
same,IC50,Hep 3B2; hep 3b2,Not Active
same,IC50,HepG2,Not Active
same,IC50,Huh-7 [3],Not Active
same,IC50,HCT-116; hct-116,Not Active
same,IC50,MCF-12A,Non-Toxic
same,IC50,Mahlavu [4],Not Active
same,IC50,[5],Not Active
COc1ccc(/C=C(/C(=O)NCCCn2ccnc2)c2ccc(OC)c(OC)c2)cc1,IC50,Huh-7 [3],Not Active
same,IC50,Mahlavu [4],Not Active
COc1ccc(/C=C(/CNCCCn2ccnc2)c2ccc(OC)c(OC)c2)cc1,pIC50,Huh-7 [3],5.03
same,pIC50,Mahlavu [4],4.86
COc1ccc2cc(C(=O)NCCCn3ccnc3)c3cc(OC)c(OC)cc3c2c1,pIC50,Huh-7 [3],4.72
same,pIC50,Mahlavu [4],4.27
COc1ccc2cc(CNCCCn3ccnc3)c3cc(OC)c(OC)cc3c2c1,IC50,Huh-7 [3],Not Active
same,IC50,Mahlavu [4],Not Active
COc1ccc2c3c(c4cc(OC)c(OC)cc4c2c1)CN1CCCC[C@@H]1[C@H]3O (racemic),viability at 1 µM,Mahlavu [6],88.9%
same,viability at 1 µM,Huh-7 [7],99.1%
same,Activity,Mahlavu [8],5.9%
same,Activity,Mahlavu [9],0%
same,Activity,Huh-7 [10],0.81%
same,Activity,Mahlavu [11],Active
same,Activity,Huh-7 [12],0.13%
same,viability at 1 µM,Huh-7 [13],95%
same,pIC50,MCF7,7.80
same,Activity,Mahlavu [14],0.02%
same,Activity,Mahlavu [15],0%
same,pIC50,MCF-10A,6.10
same,Activity,Mahlavu [16],3.47%
same,Activity,Mahlavu [17],0.32%
same,Activity,Mahlavu [18],0.61%
same,Activity,Huh-7 [19],0.07%
same,viability at 1 µM,Mahlavu [20],96.2%
same,Activity,Mahlavu [21],0.33%
same,pIC50,Huh-7 [3],6.51
same,Activity,Huh-7 [22],0.05%
same,viability at 1 µM,Huh-7 [23],96.4%
same,Activity,Huh-7 [24],4.69%
same,Activity,Huh-7 [25],0.07%
same,viability at 1 µM,Mahlavu [26],93.8%
same,Activity,Mahlavu [27],Active
same,pIC50,HCT-116,7.37
same,Activity,Mahlavu [28],10.53%
same,pIC50,MCF-12A,< 7.30
same,pIC50,Mahlavu [4],< 7.30
same,Activity,Huh-7 [29],0.23%
same,Activity,Huh-7 [30],0%
same,Activity,Huh-7 [31],3.38%
COc1ccc2c3c(c4cc(OC)c(OC)cc4c2c1)CN1CCCC[C@@H]1[C@@H]3O (racemic),viability at 1 µM,Mahlavu [6],29.4%
same,viability at 1 µM,Huh-7 [7],99.1%
same,Activity,Mahlavu [8],29.29%
same,Activity,Mahlavu [9],0%
same,Activity,Huh-7 [10],0.82%
same,Activity,Mahlavu [11],Active
same,Activity,Huh-7 [12],0.21%
same,viability at 1 µM,Huh-7 [13],83%
same,pIC50,MCF7,7.68
same,Activity,Mahlavu [14],0.03%
same,Activity,Mahlavu [15],0%
same,pIC50,MCF-10A,6.85
same,Activity,Mahlavu [16],6.72%
same,Activity,Mahlavu [17],0.54%
same,Activity,Mahlavu [18],1.59%
same,Activity,Huh-7 [19],0.02%
same,viability at 1 µM,Mahlavu [20],92.7%
same,Activity,Mahlavu [21],0.58%
same,pIC50,Huh-7 [3],7.77
same,Activity,Huh-7 [22],0%
same,viability at 1 µM,Huh-7 [23],93%
same,Activity,Huh-7 [24],16.83%
same,Activity,Huh-7 [25],0.07%
same,viability at 1 µM,Mahlavu [26],70.2%
same,Activity,Mahlavu [27],Active
same,pIC50,HCT-116,8.15
same,Activity,Mahlavu [28],69.05%
same,pIC50,MCF-12A,7.00
same,pIC50,Mahlavu [4],< 7.30
same,Activity,Huh-7 [29],0.16%
same,Activity,Huh-7 [30],0.05%
same,Activity,Huh-7 [31],6.75%
